Measured values: ChEMBL document CHEMBL1153582, “Expedient solid-phase synthesis of both symmetric and asymmetric diol libraries targeting aspartic proteases” (Bioorg Med Chem Lett, 2009)

Assays:
[1] = target: Plasmepsin I (Plasmodium falciparum, UniProt P39898); test: Inhibition of Plasmodium falciparum plasmepsin-1 in fluorescence microplate assay
Method in brief: (§1)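 Library products were used as crude material, without purification, for direct in situ screening in a standard fluorescence microplate assay. IC50 was taken from inhibition curves plotted against log inhibitor concentration in nM.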

[2] = target: Plasmepsin II (Plasmodium falciparum, UniProt P46925); test: Inhibition of Plasmodium falciparum plasmepsin-2 in fluorescence microplate assay; method in brief: as §1
Sequence of Plasmepsin II (P46925 whole entry): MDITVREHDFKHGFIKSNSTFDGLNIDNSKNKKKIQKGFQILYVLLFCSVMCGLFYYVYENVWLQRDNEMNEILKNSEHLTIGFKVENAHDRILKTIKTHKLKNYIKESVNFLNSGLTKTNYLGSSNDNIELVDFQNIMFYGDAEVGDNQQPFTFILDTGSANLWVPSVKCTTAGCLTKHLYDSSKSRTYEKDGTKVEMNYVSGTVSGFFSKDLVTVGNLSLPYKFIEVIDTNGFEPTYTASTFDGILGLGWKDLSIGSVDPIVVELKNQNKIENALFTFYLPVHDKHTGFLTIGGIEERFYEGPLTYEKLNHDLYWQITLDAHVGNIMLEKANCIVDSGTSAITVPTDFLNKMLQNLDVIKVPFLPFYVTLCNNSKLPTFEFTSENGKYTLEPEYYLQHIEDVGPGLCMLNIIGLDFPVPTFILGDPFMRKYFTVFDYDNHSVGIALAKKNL

[3] = target: Protease (Human immunodeficiency virus 1, UniProt Q9YQ12); test: Inhibition of HIV1 protease by fluorescence microplate assay; method in brief: as §1
Sequence of Protease (Q9YQ12 whole entry): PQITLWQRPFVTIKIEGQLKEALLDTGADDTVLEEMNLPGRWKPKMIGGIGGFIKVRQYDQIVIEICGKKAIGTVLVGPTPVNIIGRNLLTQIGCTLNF

Sequence of Plasmepsin I (P39898 whole entry): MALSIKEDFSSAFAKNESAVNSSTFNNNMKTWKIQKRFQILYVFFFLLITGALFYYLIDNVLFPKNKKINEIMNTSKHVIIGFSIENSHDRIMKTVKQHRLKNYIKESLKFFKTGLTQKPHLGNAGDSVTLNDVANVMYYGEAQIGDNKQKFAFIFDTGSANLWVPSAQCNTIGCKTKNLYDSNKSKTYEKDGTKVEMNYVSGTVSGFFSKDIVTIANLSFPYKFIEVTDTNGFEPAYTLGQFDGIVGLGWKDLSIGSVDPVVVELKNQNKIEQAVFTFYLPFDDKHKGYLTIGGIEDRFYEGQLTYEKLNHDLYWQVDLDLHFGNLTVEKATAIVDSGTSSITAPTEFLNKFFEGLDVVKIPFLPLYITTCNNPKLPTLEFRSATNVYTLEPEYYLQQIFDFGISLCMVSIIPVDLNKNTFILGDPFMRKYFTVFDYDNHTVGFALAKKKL

SMILES | IC50 [1] | IC50 [2] | IC50 [3] | Ki [3]
COc1ccccc1C(=O)N[C@@H](CC(C)C)[C@@H](O)[C@H](O)[C@H](CC(C)C)NC(=O)c1ccccc1OC | > 25 µM | > 25 µM | 1.31 µM | –
CC(C)C[C@H](NC(=O)CC1CCCCC1)[C@@H](O)[C@H](O)[C@H](CC(C)C)NC(=O)CC1CCCCC1 | 2.64 µM | > 25 µM | > 25 µM | –
O=C(CC1CCCCC1)N[C@@H](Cc1ccccc1)[C@@H](O)[C@H](O)[C@H](Cc1ccccc1)NC(=O)CC1CCCCC1 | 4.39 µM | 3.91 µM | > 25 µM | –
O=C(N[C@@H](Cc1ccccc1)[C@@H](O)[C@H](O)[C@H](Cc1ccccc1)NC(=O)c1ccc(F)cc1Cl)c1ccc(F)cc1Cl | > 25 µM | > 25 µM | 0.395 µM | 0.4 µM
O=C(N[C@@H](Cc1ccccc1)[C@@H](O)[C@H](O)[C@H](Cc1ccccc1)NC(=O)c1ccc(F)cc1Cl)c1ccc2c(c1)OCCO2 | > 25 µM | 11.8 µM | > 25 µM | –
Cc1ccc(C(=O)N[C@@H](Cc2ccccc2)[C@@H](O)[C@H](O)[C@H](Cc2ccccc2)NC(=O)C2CCOC2)cn1 (some centres undefined) | > 25 µM | 12.7 µM | > 25 µM | –
